How the values were obtained:
[1] = system: SW-620; experiment: Growth inhibition of human SW620 cells after 48 hrs by coulter counting analysis; assay type: functional; conditions: SW-620, 48 h
Summary of the method: (§1)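 Five-dose NCI-60 follow-up, 0.01–100 µM, made from DMSO stock in buffered saline (final DMSO <1%), in duplicate wells. Cells in RPMI 1640 with 10% FBS at 6×10^4 cells/ml, 37 °C, 5% CO2, 48 h. Cells diluted tenfold in saline, Coulter-counted and corrected for dilution. GI50, TGI and LC50 taken from log concentration–percent growth curves.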

[2] = system: CAKI-1; experiment: Growth inhibition of human CAKI-1 cells after 48 hrs by coulter counting analysis; assay type: functional; conditions: CAKI-1, 48 h
Summary of the method: (§2)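 NCI five-dose screen at 0.01-100 µM, diluted from DMSO stocks in buffered saline (final DMSO <1%). Cells at 6×10^4 cells/ml in RPMI 1640 with 10% FBS, in duplicate wells, at 37 °C under 5% CO2 for 48 h. Cells diluted tenfold in saline and Coulter-counted. GI50, TGI and LC50 taken from log concentration-growth inhibition curves.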

[3] = biological target: Cyclin-dependent kinase 2/cyclin E1 (Homo sapiens) (UniProt P24864+P24941); experiment: Inhibition of CDK2/Cyclin E1 (unknown origin) at 20 uM after 30 mins by scintillation counting analysis relative to control; assay type: protein-complex assay
Summary of the method: (§3)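 Recombinant kinases, cloned, expressed and purified in-house. Radiometric ³³P-ATP assay with kinase at ~10-50 nM final and 1-5 µg peptide or protein substrate. Compound at 20 µM final, in duplicate. Reaction started by adding ATP, run 30 min at ambient temperature, then spotted on P81 phosphocellulose. Plates washed in 1% phosphoric acid and counted by scintillation. No-substrate blank subtracted. Result is mean % activity change versus DMSO control.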

[4] = system: IGROV-1; experiment: Growth inhibition of human IGROV1 cells after 48 hrs by coulter counting analysis; assay type: functional; conditions: IGROV-1, 48 h; summary of the method: as §2
[5] = Growth inhibition of human BT549 cells after 48 hrs by coulter counting analysis; assay type: functional; conditions: BT-549, 48 h; summary of the method: as §2
[6] = Growth inhibition of human HCC2998 cells after 48 hrs by coulter counting analysis; assay type: functional; conditions: HCC 2998, 48 h; summary of the method: as §2
[7] = system: K562; experiment: Growth inhibition of human K562 cells after 48 hrs by coulter counting analysis; assay type: functional; conditions: K562, 48 h; summary of the method: as §2
[8] = system: SK-MEL-5; experiment: Growth inhibition of human SK-MEL-5 cells after 48 hrs by coulter counting analysis; assay type: functional; conditions: SK-MEL-5, 48 h; summary of the method: as §1
[9] = system: SNB-75; experiment: Growth inhibition of human SNB75 cells after 48 hrs by coulter counting analysis; assay type: functional; conditions: SNB-75, 48 h; summary of the method: as §1
[10] = system: NCI-H226; experiment: Growth inhibition of human NCI-H226 cells after 48 hrs by coulter counting analysis; assay type: functional; conditions: NCI-H226, 48 h; summary of the method: as §1
[11] = system: HOP-62; experiment: Growth inhibition of human HOP62 cells after 48 hrs by coulter counting analysis; assay type: functional; conditions: HOP-62, 48 h; summary of the method: as §2
[12] = system: NCI-H522; experiment: Growth inhibition of human NCI-H522 cells after 48 hrs by coulter counting analysis; assay type: functional; conditions: NCI-H522, 48 h; summary of the method: as §1
[13] = Growth inhibition of human HOP92 cells after 48 hrs by coulter counting analysis; assay type: functional; conditions: HOP-92, 48 h; summary of the method: as §2
[14] = system: HCT-116; experiment: Growth inhibition of human HCT116 cells after 48 hrs by coulter counting analysis; assay type: functional; conditions: HCT-116, 48 h; summary of the method: as §2
[15] = Growth inhibition of human MOLT4 cells after 48 hrs by coulter counting analysis; assay type: functional; conditions: MOLT-4, 48 h; summary of the method: as §1
[16] = system: ACHN; experiment: Growth inhibition of human ACHN cells after 48 hrs by coulter counting analysis; assay type: functional; summary of the method: as §2
[17] = system: MCF7; experiment: Growth inhibition of human MCF7 cells after 48 hrs by coulter counting analysis; assay type: functional; conditions: MCF7, 48 h; summary of the method: as §2
[18] = system: U-251; experiment: Growth inhibition of human U251 cells after 48 hrs by coulter counting analysis; assay type: functional; conditions: U-251, 48 h
Summary of the method: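 NCI five-dose screen, 0.01-100 µM, from DMSO stocks diluted in buffer saline (final DMSO <1%). Cells grown in RPMI 1640 + 10% FBS, seeded at 6×10^4 cells/ml, in duplicate wells. Exposure 48 h at 37 °C, 5% CO2. Cells diluted 10-fold in saline and counted by Coulter counter. GI50 derived from log concentration–percent growth inhibition curves. Controls carried matching PBS/saline/DMSO.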

[19] = Growth inhibition of human OVCAR3 cells after 48 hrs by coulter counting analysis; assay type: functional; conditions: OVCAR-3, 48 h; summary of the method: as §1
[20] = system: NCI-H460; experiment: Growth inhibition of human NCI-H460 cells after 48 hrs by coulter counting analysis; assay type: functional; conditions: NCI-H460, 48 h; summary of the method: as §1
[21] = system: 786-0; experiment: Growth inhibition of human 786-0 cells after 48 hrs by coulter counting analysis; assay type: functional; conditions: 786-0, 48 h; summary of the method: as §2
[22] = system: A549; experiment: Growth inhibition of human A549/ATCC cells after 48 hrs by coulter counting analysis; assay type: functional; conditions: A549, 48 h; summary of the method: as §2
[23] = Growth inhibition of human RXF393 cells after 48 hrs by coulter counting analysis; assay type: functional; conditions: RXF 393, 48 h; summary of the method: as §1
[24] = Growth inhibition of human OVCAR5 cells after 48 hrs by coulter counting analysis; assay type: functional; conditions: OVCAR-5, 48 h; summary of the method: as §1
[25] = Growth inhibition of human NCI-ADR-RES cells after 48 hrs by coulter counting analysis; assay type: functional; summary of the method: as §1
[26] = system: KM12; experiment: Growth inhibition of human KM12 cells after 48 hrs by coulter counting analysis; assay type: functional; conditions: KM12, 48 h; summary of the method: as §2
[27] = system: SK-OV-3; experiment: Growth inhibition of human SKOV3 cells after 48 hrs by coulter counting analysis; assay type: functional; conditions: SK-OV-3, 48 h; summary of the method: as §1
[28] = system: NCI-H23; experiment: Growth inhibition of human NCI-H23 cells after 48 hrs by coulter counting analysis; assay type: functional; conditions: NCI-H23, 48 h; summary of the method: as §1
[29] = Growth inhibition of human HCT15 cells after 48 hrs by coulter counting analysis; assay type: functional; conditions: HCT-15, 48 h; summary of the method: as §2
[30] = Growth inhibition of human SF539 cells after 48 hrs by coulter counting analysis; assay type: functional; conditions: SF-539, 48 h; summary of the method: as §1
[31] = system: M14; experiment: Growth inhibition of human M14 cells after 48 hrs by coulter counting analysis; assay type: functional; conditions: M14, 48 h; summary of the method: as §2
[32] = biological target: Cyclin-dependent kinase 4/cyclin D1 (Homo sapiens) (UniProt P11802+P24385); experiment: Inhibition of CDK4/Cyclin D1 (unknown origin) at 20 uM after 30 mins by scintillation counting analysis relative to control; assay type: protein-complex assay; summary of the method: as §3
[33] = system: SK-MEL-2; experiment: Growth inhibition of human SK-MEL-2 cells after 48 hrs by coulter counting analysis; assay type: functional; conditions: SK-MEL-2, 48 h; summary of the method: as §1
[34] = Growth inhibition of human OVCAR8 cells after 48 hrs by coulter counting analysis; assay type: functional; conditions: OVCAR-8, 48 h; summary of the method: as §1
[35] = system: MDA-MB-435; experiment: Growth inhibition of human MDA-MB-435 cells after 48 hrs by coulter counting analysis; assay type: functional; conditions: MDA-MB-435, 48 h; summary of the method: as §2
[36] = Growth inhibition of human SF295 cells after 48 hrs by coulter counting analysis; assay type: functional; conditions: SF-295, 48 h; summary of the method: as §1
[37] = system: HT-29; experiment: Growth inhibition of human HT-29 cells after 48 hrs by coulter counting analysis; assay type: functional; conditions: HT-29, 48 h; summary of the method: as §2
[38] = system: Malme-3M; experiment: Growth inhibition of human MALME-3M cells after 48 hrs by coulter counting analysis; assay type: functional; summary of the method: as §2

COc1c(C(=O)/C=C/c2ccccc2)c(O)cc2occc12
GI50 [1]: 3.52 µM
GI50 [2]: 8.07 µM
inhibition [3]: 1%
GI50 [4]: 3.51 µM
GI50 [5]: 7.72 µM
GI50 [6]: 3.76 µM
GI50 [7]: 4.43 µM
GI50 [8]: 3.87 µM
GI50 [9]: 2.42 µM
GI50 [10]: 6.03 µM
GI50 [11]: 11.3 µM
GI50 [12]: 4.29 µM
GI50 [13]: 1.64 µM
GI50 [14]: 3.72 µM
GI50 [15]: 3.36 µM
GI50 [16]: 4.51 µM
GI50 [17]: 3.52 µM
GI50 [18]: 4.39 µM
GI50 [19]: 3.76 µM
GI50 [20]: 3.02 µM
GI50 [21]: 16.2 µM
GI50 [22]: 8.62 µM
GI50 [23]: 3.56 µM
GI50 [24]: 5.67 µM
GI50 [25]: 2.42 µM
GI50 [26]: 3.71 µM
GI50 [27]: 14.1 µM
GI50 [28]: 6.12 µM
GI50 [29]: 5.25 µM
GI50 [30]: 3.22 µM
GI50 [31]: 8.89 µM
inhibition [32]: 13%
GI50 [33]: 12.4 µM
GI50 [34]: 3.63 µM
GI50 [35]: 3.21 µM
GI50 [36]: 7.83 µM
GI50 [37]: 6.34 µM

COc1ccccc1/C=C/C(=O)c1c(O)cc2occc2c1OC
GI50 [1]: > 100 µM
GI50 [2]: > 100 µM
inhibition [3]: 6%
GI50 [4]: 26 µM
GI50 [5]: 28.2 µM
GI50 [6]: > 100 µM
GI50 [38]: 18.9 µM
GI50 [8]: > 100 µM
GI50 [9]: 7.49 µM
GI50 [10]: 25.1 µM
GI50 [11]: 19.3 µM
GI50 [12]: > 100 µM
GI50 [13]: 2.98 µM
GI50 [14]: 40.4 µM
GI50 [16]: 30 µM
GI50 [17]: 9.56 µM
GI50 [18]: 18.9 µM
GI50 [19]: 47.4 µM
GI50 [20]: > 100 µM
GI50 [21]: 35.3 µM
GI50 [22]: > 100 µM
GI50 [23]: 14.9 µM
GI50 [24]: > 100 µM
GI50 [25]: 29.6 µM
GI50 [26]: > 100 µM
GI50 [27]: 21.3 µM
GI50 [28]: 22.4 µM
GI50 [29]: > 100 µM
GI50 [30]: 24.3 µM
GI50 [31]: > 100 µM
inhibition [32]: 0%
GI50 [33]: > 100 µM
GI50 [34]: 53.8 µM
GI50 [35]: 5.69 µM
GI50 [36]: 16.6 µM
GI50 [37]: > 100 µM

Reference: ChEMBL document CHEMBL3286372, “Design, synthesis and structure-activity relationship of novel semi-synthetic flavonoids as antiproliferative agents” (2014)
